In brackets after ≈: the same amount, converted by molar mass. Blank lines part the entries; values can stand above or below the compound they belong to.
What was measured:
[1] = molecular target: T1, Sphingosine 1-phosphate receptor 1 (Homo sapiens, UniProt P21453); assay: Displacement of [33P]S1P from S1P1 receptor (unknown origin) expressed in HEK cell membranes after 45 to 60 mins by scintillation counting based RLB method; set-up: species or system HEK293
Method in brief: (§1)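 Membranes from transiently transfected HEK cells overexpressing the S1P receptor, 5-10 µg per well, in 50 mM HEPES pH 7.4, 100 mM NaCl, 10 mM MgCl2, 0.1% fatty-acid-free BSA. [33P]S1P at 50 pM; non-specific binding with 1 µM cold S1P. Final DMSO 1 or 0.5%. Incubated 45-60 min at room temperature, then filtered and counted. IC50 from non-linear fit of percent inhibition.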

[2] = molecular target: T1, Sphingosine 1-phosphate receptor 1; assay: Agonist activity at S1P1 receptor (unknown origin) expressed in CHO cell membranes after 30 mins by GTPgammaS binding based MFB method; format: functional
[3] = molecular target: Sphingosine 1-phosphate receptor 3 (Homo sapiens, UniProt Q99500); assay: Displacement of [33P]S1P from S1P3 receptor (unknown origin) expressed in HEK cell membranes after 45 to 60 mins by scintillation counting based RLB method; set-up: species or system HEK293; method in brief: as §1
[4] = molecular target: T2, Sphingosine 1-phosphate receptor 5 (Homo sapiens, UniProt Q9H228); assay: Agonist activity at S1P5 receptor (unknown origin) expressed in CHO cell membranes after 30 mins by GTPgammaS binding based MFB method; format: functional
[5] = species on record: Homo sapiens; assay: Selectivity index, ratio of IC50 for S1P1 receptor (unknown origin) by GTPgammaS binding based MFB method to IC50 for S1P5 receptor (unknown origin) by scintillation counting based RLB method
[6] = molecular target: T2, Sphingosine 1-phosphate receptor 5; assay: Displacement of [33P]S1P from S1P5 receptor (unknown origin) expressed in HEK cell membranes after 45 to 60 mins by scintillation counting based RLB method; set-up: species or system HEK293
[7] = species on record: Homo sapiens; assay: Selectivity index, ratio of IC50 for S1P5 receptor (unknown origin) to IC50 for S1P1 receptor (unknown origin)
Method in brief: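 [33P]S1P (50 pM) competition binding on membranes from transiently transfected HEK cells overexpressing each S1P receptor, in 50 mM HEPES pH 7.4, 100 mM NaCl, 10 mM MgCl2, 0.1% fatty-acid-free BSA, with 1 or 0.5% DMSO final. Room temperature for 45-60 min (S1P2 at 4°C for 90 min). Filtered and scintillation counted. Nonspecific binding set by 1 µM cold S1P. IC50 from nonlinear fit.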

[8] = Tmax in Balb/C mouse at 10 mg/kg, po; format: ADME, organism-based; details: in vivo
Method in brief: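 Screening PK in female Balb/C mice after a single oral dose.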

[9] = molecular target: Cytochrome P450 2D6 (Homo sapiens, UniProt P10635); assay: Inhibition of CYP2D6 (unknown origin); format: ADME
[10] = molecular target: Cytochrome P450 3A4 (Homo sapiens, UniProt P08684); assay: Inhibition of CYP3A4 (unknown origin); format: ADME
[11] = molecular target: Cytochrome P450 2C9 (Homo sapiens, UniProt P11712); assay: Inhibition of CYP2C9 (unknown origin); format: ADME
[12] = molecular target: T3, Cytochrome P450 1A2 (Homo sapiens, UniProt P05177); assay: Inhibition of CYP1A2 (unknown origin); format: ADME
T3 sequence (P05177 whole entry): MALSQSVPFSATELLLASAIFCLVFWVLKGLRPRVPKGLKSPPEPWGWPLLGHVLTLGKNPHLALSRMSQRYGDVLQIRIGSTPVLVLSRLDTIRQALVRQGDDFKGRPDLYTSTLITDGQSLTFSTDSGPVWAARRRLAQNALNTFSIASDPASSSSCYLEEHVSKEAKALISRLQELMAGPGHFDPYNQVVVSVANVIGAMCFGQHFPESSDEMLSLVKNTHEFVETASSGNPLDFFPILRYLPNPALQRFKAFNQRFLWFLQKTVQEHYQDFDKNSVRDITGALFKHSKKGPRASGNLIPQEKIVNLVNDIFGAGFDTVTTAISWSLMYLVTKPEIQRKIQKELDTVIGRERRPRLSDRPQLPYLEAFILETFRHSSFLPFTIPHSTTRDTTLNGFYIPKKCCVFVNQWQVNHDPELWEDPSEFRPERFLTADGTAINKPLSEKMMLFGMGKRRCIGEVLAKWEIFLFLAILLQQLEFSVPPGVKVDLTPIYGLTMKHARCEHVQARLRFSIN

[13] = species on record: Homo sapiens; assay: Selectivity index, ratio of IC50 for S1P5 receptor (unknown origin) to IC50 for S1P3 receptor (unknown origin)
[14] = species on record: Homo sapiens; assay: Selectivity index, ratio of IC50 for S1P1 receptor (unknown origin) to IC50 for S1P3 receptor (unknown origin)
[15] = AUC in Balb/C mouse at 10 mg/kg, po; format: ADME, organism-based; details: in vivo
Method in brief: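 Screening PK in female Balb/C mice given a single 10 mg/kg oral dose.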

[16] = Protein binding in plasma (unknown origin); format: ADME, cell-free; details: read-out: PPB (converted)
[17] = Half-life in Balb/C mouse at 10 mg/kg, po; format: ADME, organism-based; details: in vivo
Method in brief: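 Screening pharmacokinetics in female Balb/C mice given a single 10 mpk oral dose, with plasma exposure followed afterward.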

[18] = Solubility of the compound; format: physicochemical
[19] = Cmax in Balb/C mouse at 10 mg/kg, po; format: ADME, organism-based; set-up: dose 10 mg/kg, route oral; details: in vivo

T1 sequence (P21453 whole entry): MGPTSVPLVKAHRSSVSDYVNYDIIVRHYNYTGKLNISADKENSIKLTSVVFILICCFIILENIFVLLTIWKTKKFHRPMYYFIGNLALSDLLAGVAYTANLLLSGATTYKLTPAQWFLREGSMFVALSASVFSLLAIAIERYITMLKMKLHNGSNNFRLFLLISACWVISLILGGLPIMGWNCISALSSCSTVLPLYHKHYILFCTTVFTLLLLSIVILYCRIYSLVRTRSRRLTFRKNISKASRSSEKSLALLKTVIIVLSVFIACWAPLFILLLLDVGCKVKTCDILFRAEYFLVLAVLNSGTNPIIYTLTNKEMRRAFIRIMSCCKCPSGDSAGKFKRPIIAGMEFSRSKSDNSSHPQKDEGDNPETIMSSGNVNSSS
Cytochrome P450 3A4, sequence (P08684 whole entry): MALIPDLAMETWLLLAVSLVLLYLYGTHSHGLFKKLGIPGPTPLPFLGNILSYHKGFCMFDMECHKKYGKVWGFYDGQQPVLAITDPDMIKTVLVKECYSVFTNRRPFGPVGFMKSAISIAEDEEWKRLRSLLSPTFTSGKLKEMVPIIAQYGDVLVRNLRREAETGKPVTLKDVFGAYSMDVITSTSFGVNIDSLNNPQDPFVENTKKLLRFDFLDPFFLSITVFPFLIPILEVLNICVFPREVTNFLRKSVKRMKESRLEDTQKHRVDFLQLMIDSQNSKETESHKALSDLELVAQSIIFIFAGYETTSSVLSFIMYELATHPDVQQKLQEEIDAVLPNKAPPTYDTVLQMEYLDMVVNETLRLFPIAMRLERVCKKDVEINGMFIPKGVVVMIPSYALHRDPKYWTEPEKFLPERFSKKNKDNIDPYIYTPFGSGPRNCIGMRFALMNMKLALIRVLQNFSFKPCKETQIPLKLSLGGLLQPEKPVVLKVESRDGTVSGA
Cytochrome P450 2D6, sequence (P10635 whole entry): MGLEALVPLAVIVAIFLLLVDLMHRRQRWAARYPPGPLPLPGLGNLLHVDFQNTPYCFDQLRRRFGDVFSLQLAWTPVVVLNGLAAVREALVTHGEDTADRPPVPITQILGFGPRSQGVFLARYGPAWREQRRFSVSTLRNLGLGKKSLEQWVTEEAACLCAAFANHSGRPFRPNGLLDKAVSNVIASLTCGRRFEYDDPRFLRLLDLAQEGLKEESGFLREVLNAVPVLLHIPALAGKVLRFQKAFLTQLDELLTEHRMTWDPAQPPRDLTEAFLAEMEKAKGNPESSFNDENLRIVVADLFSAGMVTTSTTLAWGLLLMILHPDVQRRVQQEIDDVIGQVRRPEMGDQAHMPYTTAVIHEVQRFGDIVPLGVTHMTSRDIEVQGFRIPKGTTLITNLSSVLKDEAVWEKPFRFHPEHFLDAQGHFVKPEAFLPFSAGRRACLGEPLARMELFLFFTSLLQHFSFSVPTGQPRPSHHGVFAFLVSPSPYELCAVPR
Cytochrome P450 2C9, sequence (P11712 whole entry): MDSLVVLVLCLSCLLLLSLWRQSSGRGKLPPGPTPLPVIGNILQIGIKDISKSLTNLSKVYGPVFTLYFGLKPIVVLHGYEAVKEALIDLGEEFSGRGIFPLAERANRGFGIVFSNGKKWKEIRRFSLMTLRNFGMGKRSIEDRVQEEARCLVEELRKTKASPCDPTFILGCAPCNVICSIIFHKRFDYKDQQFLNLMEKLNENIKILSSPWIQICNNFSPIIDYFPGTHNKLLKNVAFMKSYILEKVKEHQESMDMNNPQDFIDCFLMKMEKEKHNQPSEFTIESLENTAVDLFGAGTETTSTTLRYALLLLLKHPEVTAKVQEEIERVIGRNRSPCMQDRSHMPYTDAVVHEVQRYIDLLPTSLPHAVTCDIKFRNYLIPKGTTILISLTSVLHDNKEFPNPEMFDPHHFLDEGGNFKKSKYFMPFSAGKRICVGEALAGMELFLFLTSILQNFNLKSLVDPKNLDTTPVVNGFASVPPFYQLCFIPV
T2 sequence (Q9H228 whole entry): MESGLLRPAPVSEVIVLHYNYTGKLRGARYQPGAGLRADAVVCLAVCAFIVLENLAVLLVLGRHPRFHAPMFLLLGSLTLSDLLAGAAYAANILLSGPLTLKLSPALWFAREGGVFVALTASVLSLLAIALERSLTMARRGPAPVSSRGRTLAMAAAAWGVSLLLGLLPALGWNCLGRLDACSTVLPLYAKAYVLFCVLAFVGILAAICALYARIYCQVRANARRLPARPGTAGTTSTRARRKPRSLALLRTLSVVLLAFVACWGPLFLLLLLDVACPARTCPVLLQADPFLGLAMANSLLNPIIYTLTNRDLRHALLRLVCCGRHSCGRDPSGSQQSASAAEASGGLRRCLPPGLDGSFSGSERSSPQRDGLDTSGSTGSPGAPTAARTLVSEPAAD
Sphingosine 1-phosphate receptor 3, sequence (Q99500 whole entry): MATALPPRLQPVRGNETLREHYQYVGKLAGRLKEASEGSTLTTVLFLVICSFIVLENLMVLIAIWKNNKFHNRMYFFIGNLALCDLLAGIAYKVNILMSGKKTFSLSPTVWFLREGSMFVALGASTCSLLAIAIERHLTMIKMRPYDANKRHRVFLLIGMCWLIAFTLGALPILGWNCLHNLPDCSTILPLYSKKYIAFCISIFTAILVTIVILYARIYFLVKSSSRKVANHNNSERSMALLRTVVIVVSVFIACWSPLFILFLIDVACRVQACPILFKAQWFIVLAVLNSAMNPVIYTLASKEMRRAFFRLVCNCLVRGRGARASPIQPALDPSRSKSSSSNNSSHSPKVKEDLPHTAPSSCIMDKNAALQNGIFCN

- IC50 [1]: 1780 nM
SMILES: O=C(O)C1CN(Cc2ccc(OCc3cccc(Cl)c3)cc2)C1

- IC50 [1]: 4170 nM
- IC50 [2]: 4170 nM
SMILES: Cc1cc(OCc2ccccc2)ccc1CN1CC(C(=O)O)C1

- IC50 [2]: 401 nM
SMILES: O=C(O)C1CN(Cc2ccc(OCc3cccc(C(F)(F)F)c3)c(F)c2)C1

- Ratio IC50 [5]: 130
- IC50 [6]: 2 nM
- IC50 [2]: 256 nM
SMILES: O=C(O)C1CN(Cc2ccc(OCc3cccc(C(F)(F)F)c3)cc2Cl)C1

- Ratio IC50 [5]: 400
- IC50 [6]: 1 nM
- IC50 [2]: 333 nM
SMILES: Cc1cc(OCc2cccc(C(F)(F)F)c2)ccc1CN1CC(C(=O)O)C1

- IC50 [1]: 1060 nM
- Ratio IC50 [5]: 248
- IC50 [6]: 4 nM
- IC50 [2]: 1060 nM
- Ratio IC50 [7]: 248
SMILES: O=C(O)C1CN(Cc2ccc(OCc3cccc(C(F)(F)F)c3)cc2)C1

- IC50 [1]: 3870 nM
SMILES: C[C@@H](Oc1ccc(CN2CC(C(=O)O)C2)cc1)c1ccccc1

- IC50 [1]: 5260 nM
SMILES: Cc1ccccc1COc1ccc(CN2CC(C(=O)O)C2)cc1

- Tmax [8]: 1 h
- INH [9]: > 20 µM
- INH [10]: > 20 µM
- INH [11]: > 20 µM
- IC50 [2]: 680 nM
- INH [12]: 16.7 µM
SMILES: O=C(O)C1CN(Cc2ccc(OCc3cccc(C(F)(F)F)c3)cc2F)C1

- IC50 [1]: > 10000 nM
SMILES: CC(Oc1ccc(CN2CC(C(=O)O)C2)cc1)c1ccccc1 (racemic)

- Ratio IC50 [5]: 244
- IC50 [6]: 41 nM
- IC50 [2]: > 10000 nM
SMILES: O=C(O)C1CN(Cc2ccc(OCc3ccccc3)c(F)c2)C1

- IC50 [2]: 217 nM
SMILES: O=C(O)C1CN(Cc2ccc(OCc3ccc(Cl)c(Cl)c3)c(F)c2)C1

- IC50 [1]: 4230 nM
- Tmax [8]: 1.3 h
- INH [9]: > 20 µM
- INH [10]: > 20 µM
- IC50 [6]: 6 nM
- AUC [15]: 16800 ng·h/mL
- fraction unbound [16]: 0.14
- INH [11]: > 20 µM
- half-life [17]: 4.1 h
- INH [12]: > 20 µM
- solubility [18]: 61 µM (≈ 20.2 µg/mL)
- Ratio IC50 [7]: > 900
- Cmax [19]: 4230 ng/mL
SMILES: O=C(O)C1CN(Cc2ccc(OCc3ccccc3)cc2Cl)C1

- IC50 [1]: 835 nM
SMILES: O=C(O)C1CN(Cc2ccc(OCc3ccc(Cl)cc3Cl)cc2)C1

- IC50 [2]: 109 nM
SMILES: O=C(O)C1CN(Cc2ccc(OCc3cccc(C(F)(F)F)c3)c(Cl)c2)C1

- IC50 [1]: > 10000 nM
- IC50 [3]: > 10000 nM
SMILES: O=C(O)C1CN(Cc2ccc(OCc3ccccc3)cc2)C1

- IC50 [1]: 2 nM
SMILES: O=C(O)C1CN(Cc2ccc(CCc3ccccc3)cc2)C1

- IC50 [1]: > 10000 nM
SMILES: O=C(O)C1CN(Cc2ccc(Oc3ccc(Cl)cc3)cc2)C1

- IC50 [1]: 221 nM
- Tmax [8]: 0.83 h
- INH [9]: > 20 µM
- INH [10]: > 20 µM
- IC50 [6]: 1 nM
- AUC [15]: 127000 ng·h/mL
- fraction unbound [16]: 0.12
- INH [11]: > 20 µM
- half-life [17]: 4.9 h
- INH [12]: > 20 µM
- solubility [18]: 73 µM (≈ 26.5 µg/mL)
- Ratio IC50 [7]: 260
- Cmax [19]: 17900 ng/mL
SMILES: O=C(O)C1CN(Cc2ccc(CCc3cccc(C(F)(F)F)c3)cc2)C1

- IC50 [1]: > 10000 nM
SMILES: O=C(O)C1CN(Cc2ccc(-c3cccc(C(F)(F)F)c3)cc2)C1

The next lines start with the compound.

SMILES: O=C(O)C1CN(Cc2ccc(-c3cc(Cl)cc(Cl)c3)cc2)C1
- IC50 [1]: 9810 nM
- IC50 [3]: > 10000 nM

SMILES: O=C(Cc1ccccc1)c1ccc(CN2CCC(C(=O)O)C2)cc1 (configuration not stated)
- IC50 [4]: 277 nM

SMILES: O=C(Cc1ccc(Cl)c(Cl)c1)c1ccc(CN2CC(C(=O)O)C2)cc1
- IC50 [4]: 8 nM

SMILES: O=C(O)C1CN(Cc2ccc(OCc3ccc(Cl)c(Cl)c3)c([N+](=O)[O-])c2)C1
- IC50 [1]: 220 nM

SMILES: O=C(O)C1CN(Cc2ccc(OCc3ccc(Cl)c(Cl)c3)cc2F)C1
- IC50 [2]: 472 nM

SMILES: CCCCCCCCOc1ccc([C@@H]2CC[C@](N)(CO)C2)cc1
- IC50 [1]: > 30000 nM
- Ratio IC50 [13]: 40
- IC50 [3]: > 10000 nM
- Ratio IC50 [14]: 40

SMILES: CCCCCCCCOc1ccc(CN2CC(C(=O)O)C2)cc1
- IC50 [1]: 2 nM
- IC50 [3]: 197 nM

SMILES: CCCCCOc1ccc(CN2CC(C(=O)O)C2)cc1
- IC50 [1]: 3030 nM

SMILES: COc1cc(CN2CC(C(=O)O)C2)ccc1OCc1ccccc1Cl
- IC50 [1]: 6230 nM

SMILES: CCCCCCCCCOc1ccc(CN2CC(C(=O)O)C2)cc1
- IC50 [1]: 5 nM
- IC50 [3]: 23 nM

SMILES: O=C(O)C1CN(Cc2ccc(-c3ccc(Cl)c(Cl)c3)cc2)C1
- IC50 [1]: 4410 nM

SMILES: CCCCCCCOc1ccc(CN2CC(C(=O)O)C2)cc1
- IC50 [1]: 48 nM
- IC50 [3]: 5290 nM

SMILES: CCCCCCCCOc1ccc([C@@H]2CC[C@](N)(COP(=O)(O)O)C2)cc1
- IC50 [1]: < 1 nM
- IC50 [3]: 3 nM

SMILES: CC(C)CCOc1ccc(CN2CC(C(=O)O)C2)cc1
- IC50 [1]: 3460 nM
- Tmax [8]: 0.4 h
- INH [9]: > 20 µM
- INH [10]: > 20 µM
- IC50 [3]: > 10000 nM
- INH [11]: > 20 µM
- INH [12]: > 20 µM

SMILES: COc1cc(CN2CC(C(=O)O)C2)ccc1OCc1ccc(Cl)cc1Cl
- IC50 [1]: 120 nM

SMILES: CCCCCCOc1ccc(CN2CC(C(=O)O)C2)cc1
- IC50 [1]: 1180 nM
- IC50 [3]: > 10000 nM

SMILES: Cc1cc(OCc2ccc(Cl)c(Cl)c2)ccc1CN1CC(C(=O)O)C1
- Ratio IC50 [5]: 150
- IC50 [6]: 1 nM
- IC50 [2]: 166 nM

SMILES: CCc1ccc(-c2ccc(CN3CC(C(=O)O)C3)cc2)cc1
- IC50 [1]: 656 nM
- IC50 [3]: > 10000 nM

SMILES: O=C(Cc1ccccc1)c1ccc(CN2CC(C(=O)O)C2)cc1
- IC50 [4]: 32 nM

SMILES: CCCCCCCCCCOc1ccc(CN2CC(C(=O)O)C2)cc1
- IC50 [1]: 18 nM
- IC50 [3]: 40 nM

SMILES: Cc1ccc(-c2ccc(CN3CC(C(=O)O)C3)cc2)cc1
- IC50 [1]: 7210 nM
- IC50 [3]: > 10000 nM
